# TNAP inh noacc = TNAP (human) inhibition, acceptor-free conditions; AID 1012; inhibition, % at 20 µM; purified TNAP, CDP-star luminescence, 30 min; P05186; 0.26% of 200,000 active;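 active = tissue-nonspecific alkaline phosphatase inhibition above about 50% at 20 µM in the single-dose screen, limit read from the data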;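 note: 0% = DMSO negative control and 100% = EDTA positive control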
# Target sequence (P05186 whole entry, looked up): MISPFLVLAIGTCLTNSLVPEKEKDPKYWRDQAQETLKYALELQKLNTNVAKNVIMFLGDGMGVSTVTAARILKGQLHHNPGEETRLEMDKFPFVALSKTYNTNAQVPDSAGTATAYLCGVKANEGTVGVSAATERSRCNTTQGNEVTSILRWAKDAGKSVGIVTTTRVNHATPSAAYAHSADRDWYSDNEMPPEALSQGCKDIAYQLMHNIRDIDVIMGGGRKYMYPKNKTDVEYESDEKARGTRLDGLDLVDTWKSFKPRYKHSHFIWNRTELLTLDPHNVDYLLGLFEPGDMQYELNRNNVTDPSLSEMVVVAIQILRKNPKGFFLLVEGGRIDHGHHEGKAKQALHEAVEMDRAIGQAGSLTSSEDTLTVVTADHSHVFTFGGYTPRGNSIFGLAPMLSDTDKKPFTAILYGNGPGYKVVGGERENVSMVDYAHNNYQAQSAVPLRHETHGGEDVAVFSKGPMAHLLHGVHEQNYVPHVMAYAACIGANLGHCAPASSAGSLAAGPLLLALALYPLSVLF
# TNAP act hiacc = TNAP (human) activation, high acceptor; purified TNAP, CDP-star luminescence, 1 M DEA, 30 min; active compounds read high; 0 = EDTA background, 1 = DMSO-only activity; 200,000 tested, under 10 active; activation factor at 20 µM; AID 1136; P05186;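 active = activation factor at least 2 at 20 µM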
#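 Test system – human TNAP · Doses – 20 µM single point · Incubation – 30 min, room temperature · Signal – luminescent substrate turnover signal · Read-out basis – activation factor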
# PTEN del growth = suppresses growth of cells with PTEN deletion; HCT116 PTEN-null viability, CellTiter-Glo, 60 h; active compounds read low; viability, % at 10 µM; 1.2% of 140,000 active; AID 827;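 active = viability at or below a set limit, 4 SD under the median of all tested compounds, cut at about 3.7% in these data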;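 note: PTEN knockout HCT116 line with beta catenin targeted HCT116 as companion control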
# HCT116 bCat-KO = beta-catenin-lacking colon tumor cell growth suppression. viability, % at 10 µM. HCT116 beta-catenin knockout viability, CellTiter-Glo, 60 h; active compounds read low. 1.5% of 140,000 active. AID 818;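 active = viability at or under a set limit, the compound median less 4 SD, cut at about 6% in these data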;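 note: 0% = Hyamine 1622 control at 20 µM and 100% = untreated cell control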
# TNAP inh hiacc = blocks human TNAP under high phosphate acceptor concentration; P05186; purified TNAP, CDP-star luminescence, 1 M DEA; inhibition, % at 20 µM; 0.03% of 200,000 active;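 active = over 50% inhibition of tissue-nonspecific alkaline phosphatase at 20 µM in the single-dose screen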;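 note: plate controls were DMSO wells for no effect and EDTA-quenched wells as full inhibition for full effect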
# L major viab = reduces viability of Leishmania major promastigotes. resazurin fluorescence viability. inhibition, % at 10 µM. 9% of 200,000 active; in the data active = inhibition above about 50%;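 note: promastigotes grown with compound for 44 hours at 28 °C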
# Starred values were filed as active, the others as inactive; . = not tested or not shown. In the library only some 9.6% were active in any assay of this set; here they are far more common.
SMILES,TNAP inh noacc,TNAP act hiacc,PTEN del growth,HCT116 bCat-KO,TNAP inh hiacc,L major viab
COc1cc2c(cc1Cl)/C(=C\CCN(C)C)c1ccccc1S2,-6,1,13,13,-3,100*
Cc1ccc2cc(CN(Cc3ccco3)S(=O)(=O)c3c(C)ccc4nsnc34)c(=O)[nH]c2c1,-6,1.1,56,66,-8,23
NC(=O)SCC(=O)Nc1ccc(Cl)c(Cl)c1,14,1,1.4*,1.1*,3,98*
CCCCN(C)CCNC(=O)c1ccc(Cn2c(=S)[nH]c3ccc(Br)cc3c2=O)cc1,-3,1,.,.,-2,90*
N#CCC1c2ccccc2CCN1C(=O)Nc1cccc(Cl)c1 (stereo unspecified),-9,1,77,88,0,63*
CCCC1=C(C(=O)OCC)C(c2c(C)nn(-c3ccccc3)c2Cl)C(C#N)=C(N)O1 (stereo unspecified),7,1,83,85,-1,8
CCCNC(=O)c1nnsc1S(=O)(=O)c1ccc(Cl)cc1,-6,1,.,.,1,18
CC1N(C)c2cc(NC(=O)c3ccco3)c(P(=O)(Nc3ccc([N+](=O)[O-])cc3)N3CCOCC3)cc2C1(C)C (stereo unspecified),-7,1,.,.,-4,55*
Cc1ccc(-c2csc(NC(=O)COc3ccc(N(C)S(=O)(=O)c4ccc(C)cc4)cc3)n2)cc1,-13,1,71,68,-3,90*
CN(Cc1ccccc1)C(=O)C1CCN(Cc2ccc(F)cc2)CC1,-14,1.1,87,89,-6,89*
Cc1ccc(OCCn2cccn2)c(C)c1,-8,1,.,.,-2,-6
COc1ccc(CN(C)Cc2ccccc2)c(OC)c1OC,-10,1,97,97,-3,-2
O=c1[nH][nH]c(-c2ccccc2O)c1C(C[N+](=O)[O-])c1cccc(Cl)c1 (stereo unspecified),49,0.6,8,5.9*,42,100*
Cn1c(N)c(S(=O)(=O)c2ccc(Br)cc2)c2nc3ccccc3nc21,-7,1,84,77,-2,75*
Cc1cc(Br)ccc1OCC(=O)NNC(=O)C(=O)Nc1ccccc1,-83,1.1,.,.,-8,-3
COc1cccc(CN2CCCC(C(=O)c3ccc4c(c3)OCO4)C2)c1O (stereo unspecified),3,1,.,.,-3,82*
Cc1nc(SCC(=O)Nc2cccnc2Cl)nc(C)c1C,-3,1,.,.,-3,-3
C=C(C)C1CC=C(C)/C(=N/NC(=O)CNc2ccc(C)cc2C)C1 (stereo unspecified),-6,1,88,86,-4,4
O=C(Nc1ccccc1O)c1ccc(Cl)cc1,-8,1,67,63,2,-4
O=C(c1ccc(Cl)c(Cl)c1)N(Cc1ccco1)c1ccc(O)cc1,-7,1,58,61,2,70*
CCCCN(C)CC(O)Cn1cc(/C=C/C(=O)c2cccs2)c2ccccc21 (stereo unspecified),-5,0.8,1.6*,1.6*,17,69*
O=S(=O)(c1ccc(N2CCN(CCO)CC2)nc1)N1CCCCC1,-13,1.1,102,89,-5,60*
COc1ccc(/C=C2\C(=O)NC(=S)N2C(=O)c2ccc(F)cc2)cc1,10,0.8,84,82,17,4
CCOC(=O)C1(Cc2cccc(OC)c2)CCN(Cc2cccc3c2OCO3)CC1,-8,1.1,.,.,-11,54*
Cc1cc(N2CCCC2)nc2ccc(NC(=S)NCCCN3CCC(C)CC3)cc12,2,1,.,.,-2,100*
SMILES,TNAP inh noacc,TNAP act hiacc,PTEN del growth,HCT116 bCat-KO,TNAP inh hiacc,L major viab
CC1=CC(C)(C)N2C(=O)C(=O)c3cc(OC(=O)c4ccco4)cc1c32,14,1,.,.,1,37
O=C(CSc1nc2ccccc2n1Cc1ccccc1)N/N=C/c1ccco1,-10,1,107,100,-3,50*
COc1cc(/C=C(\C#N)c2nc3ccccc3n2C)cc(OC)c1O,22,0.7,.,.,32,0
CC(=O)c1cccc(Nc2cc(C)nc3c(C)cc(C)cc23)c1,-8,1.1,8,8,-5,100*
CCN(CC)S(=O)(=O)c1ccc(/C=C/C(=O)OCC(=O)N(C(C)C)C(C)C)cc1,1,1,.,.,2,1
O=C(C1=NNCC1c1ccccc1)C1CO1 (stereo unspecified),-12,1.1,58,54,-6,-2
Cc1cc(C(F)F)nn1CC(=O)NC1C(=O)N2C(C(=O)O)=C(CSc3nnnn3C)CSC12 (stereo unspecified),-8,1,.,.,-3,-3
COc1ccc(NC(=S)NC(=O)/C=C/c2ccco2)cc1,-4,1,.,.,0,0
Cc1nn(C)c(C)c1NC(=O)CSc1nc(C2CC2)nc2c1cnn2-c1ccccc1,-11,1.1,1.2*,1.3*,-6,1
Cc1cc(N2CCN(C)CC2)nc2ccc(NC(=S)N3CCN(c4cccc(Cl)c4)CC3)cc12,-1,1.1,.,.,-5,50
O=C(Nc1ccc2c(c1)OCCO2)N1CCN(Cc2ccccc2)CC1,-2,1,.,.,-2,-2
c1ccc(-c2ccccc2OCCCN2CCCC2)cc1,-6,1,70,74,-2,48
CCC(=O)NCCNc1nc2cc(C)cc(C)c2cc1C#N,-8,1,.,.,2,0
C/C(CCC12CC3CC(CC(C3)C1)C2)=N\NC(N)=S,6,1,52,31,-3,100*
O=C(O)c1cc(-c2ccc3c(c2)OCCO3)n[nH]1,58*,1.1,.,.,-7,-7
CCOc1cccc2cc(-c3csc(NC(=O)CCC(=O)NCCCN4CCC(C)CC4)n3)c(=O)oc12,-12,1.1,.,.,-5,62*
COc1ccc2oc(=Nc3cc(F)ccc3F)c(C(N)=O)cc2c1,-4,1,.,.,2,59*
CCOC(=O)c1c(C)n(-c2ccc(C)cc2)c2ccc(OCC(O)CNCC3CCCO3)cc12 (stereo unspecified),-16,1,.,.,-4,100*
O=[N+]([O-])c1cc(C(F)(F)F)ccc1NCCNC(=S)Nc1ccc(Cl)cc1,4,0.9,4,18,10,101*
O=C(NCc1cn(-c2ccccc2)nc1-c1ccccc1)c1cccc([N+](=O)[O-])c1,-8,1,63,69,1,25
